Measurements taken from ChEMBL document CHEMBL1133641, “A new class of potential chloroquine-resistance reversal agents for Plasmodia: syntheses and biological evaluation of 1-(3'-diethylaminopropyl)-3-(substituted phenylmethylene)pyrrolidines” (2000).
Calls of active or inactive are those of the source. No cut-off for these calls is given here.

Key:
[1] = system: Plasmodium yoelii nigeriensis; experiment: In Vitro inhibition of Heme Oxygenase in Cell-free parasite Plasmodium yoelii at concentration 50 uM; format: functional
In short: (§1)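 Heme oxygenase activity was measured as bilirubin formation in a post-mitochondrial fraction. The parasite enzyme came from cell-free P. yoelii, isolated from infected blood by density gradient centrifugation and saponin lysis. The host enzyme came from infected liver. Compounds were tested at 10–100 µM and preincubated for 10 min before the reaction was started.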

Mus musculus [2] = species: Mus musculus; experiment: (§2) In Vitro evaluation on percentage inhibition in Heme Oxygenase at concentration 100 (uM) of infected host
In short: (§3)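 Heme oxygenase from liver of P. yoelii-infected host, post-mitochondrial fraction, run as the host-enzyme counterpart to the cell-free parasite assay. Test compounds at 10-100 µM were preincubated in the assay system for 10 min before starting the reaction. Activity was followed by bilirubin formation and reported as percent inhibition.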

Mus musculus [3] = species: Mus musculus; experiment: In Vitro evaluation on percentage inhibition in Heme Oxygenase at concentration 50 (uM) of infected host; in short: as §3
[4] = system: Plasmodium yoelii nigeriensis; experiment: In Vitro inhibition of Heme Oxygenase in Cell-free parasite Plasmodium yoelii at concentration 100 uM; format: functional; in short: as §1
[5] = molecular target: T1, Glutathione S-transferase (Plasmodium yoelii yoelii) (UniProt Q7REH6); experiment: Inhibition of Glutathione S-transferase in Plasmodium yoelii nigeriensis isolated from infected mice (Mus musculus) (oral); NI denotes nil inhibition
T1 sequence (whole entry): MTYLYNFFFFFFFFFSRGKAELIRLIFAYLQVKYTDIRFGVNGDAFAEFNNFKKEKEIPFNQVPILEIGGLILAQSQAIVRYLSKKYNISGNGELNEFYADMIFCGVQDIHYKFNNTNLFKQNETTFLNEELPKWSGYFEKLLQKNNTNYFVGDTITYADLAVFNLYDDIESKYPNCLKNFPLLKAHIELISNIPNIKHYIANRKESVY
In short: (§4)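 Swiss albino mice carried P. yoelii nigeriensis tolerant to CQ up to 120 mg/kg. They received compound orally at 15 mg/kg body wt for 5 days. Parasites were then isolated from blood by density gradient centrifugation and saponin lysis, and enzyme inhibition was measured as percent inhibition.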

[6] = In Vitro evaluation on percentage inhibition in Heme Oxygenase at concentration 10 (uM)of infected host; in short: as §1
[7] = as §2; in short: as §1
[8] = In Vitro evaluation on percentage inhibition in Heme Oxygenase at concentration 50(uM) of infected host; in short: as §1
[9] = system: Plasmodium yoelii nigeriensis; experiment: In Vitro inhibition of Heme Oxygenase in Cell-free parasite Plasmodium yoelii at concentration 10 uM; format: functional; in short: as §1
[10] = system: Plasmodium yoelii nigeriensis; experiment: Inhibition of heme oxygenase in Plasmodium yoelii nigeriensis isolated from infected mice (Mus musculus) (oral); NI denotes no inhibition; format: functional, organism-based; in short: as §4

inhibition (Mus musculus [2]) | inhibition (Mus musculus [3]) | NI [5] | inhibition [6] | inhibition [7] | inhibition [8] | Compound | inhibition [1] | inhibition [4] | inhibition [9] | NI [10]
19% | 15% |  |  |  |  | COc1ccc(CCN(C)CCCC(C#N)(c2ccc(OC)c(OC)c2)C(C)C)cc1OC (configuration not stated) | 100% | 100% |  | 
 |  | No inhibition | 10% | 65% | 65% | CCN(CC)CCCN1CC/C(=C\c2ccccc2)C1 | 64% | 82% | 52% | inactive
